Measurements reported in ChEMBL document CHEMBL1157882, “Novel 2-[(benzylamino)methyl]pyrrolidine-3,4-diol derivatives as alpha-mannosidase inhibitors and with antitumor activities against hematological and solid malignancies” (Bioorg Med Chem, 2010).
pIC50, pKi: −log10 of the molar value. Active and inactive are the calls of the source. The rule behind the calls is not given here.

Key:
SK-BR-3 [1] = experiment: Cell cycle arrest in human SKBR3 cells by accumulation of cells at G1 phase at 50 uM after 48 hrs by propidium iodide-staining based flow cytometry (reference value: 54%); assay type: functional
[2] = Cytotoxicity in human B-CLL assessed as late apoptotic/necrotic cells at 50 uM after 24 hrs by annexin V/propidium iodide staining based flow cytometry (reference value: 10 to 14.7%); assay type: functional
Bos taurus = species: Bos taurus; experiment: Inhibition of beta-N-acetylglucosaminidase from bovine kidney at pH 4; parameters: concentration or dose not given beside the values; conditions: concentration not given here
A549 = experiment: Cytotoxicity against human A549 cells after 72 hrs by colorimetric assay in presence of pan-caspase inhibitor zVAD-fmk; assay type: functional, cell-based
Canavalia ensiformis [3] = experiment: Inhibition of beta-N-acetylglucosaminidase from jack bean at pH 5; parameters: concentration or dose not given beside the values; conditions: concentration not given here
[4] = Cytotoxicity in human B-CLL assessed as viable cells at 200 uM after 24 hrs by annexin V/propidium iodide staining based flow cytometry (reference value: 65.8 to 78%); assay type: functional; conditions: read-out: Activity
[5] = Inhibition of alpha-mannosidase from jack bean at pH 5; parameters: species or system Canavalia ensiformis
Saccharomyces cerevisiae = experiment: Inhibition of alpha-glucosidase from yeast at 1 mM at pH 7
Procedure, shortened: (§1)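 Glycosidase panel of commercial enzymes assayed at each enzyme's optimal pH with compound at 1 mM; percentage inhibition of enzyme activity calculated.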

MCF7 [6] = experiment: Increase in CDKN1C mRNA level in human MCF7 cells at 50 uM after 12 hrs by TLDA; assay type: functional, cell-based
Procedure, shortened: (§2)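 SKBR3 and MCF7 cells seeded at 2 × 10⁵ per well, treated 12 h with 50 µM compound (DMSO stock); total RNA extracted, cDNA made with random hexamers, gene expression profiled by TaqMan low-density arrays (qPCR, duplicate per gene). Normalised to RPLP0; fold change versus DMSO vehicle-treated cells, calculated as 2^-ΔΔCT.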

SK-BR-3 [7] = experiment: Increase in CDKN1C mRNA level in human SKBR3 cells at 50 uM after 12 hrs by TLDA; assay type: functional, cell-based; procedure, shortened: as §2
[8] = Cytotoxicity in human B-CLL assessed as viable cells at 100 uM after 24 hrs by annexin V/propidium iodide staining based flow cytometry (reference value: 65.8 to 78%); assay type: functional; conditions: read-out: Activity
SK-BR-3 [9] = experiment: Cell cycle arrest in human SKBR3 cells by accumulation of cells at S phase at 100 uM after 48 hrs by propidium iodide-staining based flow cytometry (reference value: 30%); assay type: functional
[10] = Cytotoxicity in human B-CLL assessed as early apoptotic cells at 50 uM after 24 hrs by annexin V/propidium iodide staining based flow cytometry (reference value: 3.6 to 20.2%); assay type: functional
[11] = biological target: T1, Tissue alpha-L-fucosidase (Bos taurus) (UniProt Q2KIM0); experiment: Inhibition of alpha-L-fucosidase from bovine kidney at 1 mM at pH 6; procedure, shortened: as §1
T1 sequence (whole entry): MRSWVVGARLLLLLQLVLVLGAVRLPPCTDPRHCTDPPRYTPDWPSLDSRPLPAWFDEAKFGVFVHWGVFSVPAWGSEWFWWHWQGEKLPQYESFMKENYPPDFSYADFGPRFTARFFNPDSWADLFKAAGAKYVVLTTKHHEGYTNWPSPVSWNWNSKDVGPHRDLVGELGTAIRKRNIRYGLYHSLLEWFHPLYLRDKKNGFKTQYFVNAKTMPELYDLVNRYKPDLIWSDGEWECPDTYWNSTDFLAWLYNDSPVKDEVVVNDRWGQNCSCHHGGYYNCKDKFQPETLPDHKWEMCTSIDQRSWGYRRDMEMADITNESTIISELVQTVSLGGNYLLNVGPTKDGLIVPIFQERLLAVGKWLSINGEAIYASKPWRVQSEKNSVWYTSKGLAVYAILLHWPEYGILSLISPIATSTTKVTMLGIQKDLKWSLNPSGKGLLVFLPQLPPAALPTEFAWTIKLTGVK

[12] = Cytotoxicity in human multiple myeloma cells assessed as late apoptotic/necrotic cells at 100 uM after 24 hrs by annexin V/propidium iodide staining based flow cytometry (reference value: 9.1%); assay type: functional, Multiple myeloma cell
MCF7 [13] = experiment: Decrease in CDC25 mRNA level in human MCF7 cells at 50 uM after 12 hrs by TLDA; assay type: functional, cell-based
Procedure, shortened: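 SKBR3 or MCF7 cells, 2×10⁵/well, treated with 50 µM for 12 h. Total RNA was column-purified and reverse-transcribed with random hexamers, then assayed on TaqMan low-density arrays. Expression was normalised to RPLP0, with fold change versus DMSO-vehicle cells calculated as 2^-ΔΔCT. Q-PCR run in duplicate per gene.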

Jurkat = experiment: Cytotoxicity in human Jurkat cells overexpressing Bcl2 assessed as cell death at 50 uM after 72 hrs by propidium iodide-staining based flow cytometry; assay type: functional
Procedure, shortened: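 Jurkat T cells stably overexpressing Bcl-2, plus vector controls, in RPMI-1640 with 10% FBS. Seeded at 4×10⁴ per well and treated for 72 h with 40 µM etoposide, 2 µM doxorubicin or 50 µM compound. Dead cells counted by propidium iodide staining and flow cytometry; means of triplicates with SD.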

[14] = Cytotoxicity in human multiple myeloma cells assessed as early apoptotic cells at 50 uM after 24 hrs by annexin V/propidium iodide staining based flow cytometry (reference value: 0.1%); assay type: functional, Multiple myeloma cell
[15] = Cytotoxicity in human multiple myeloma cells assessed as pre-necrotic cells at 200 uM after 24 hrs by annexin V/propidium iodide staining based flow cytometry (reference value: 42.1%); assay type: functional, Multiple myeloma cell
MCF7 [16] = experiment: Decrease in hTERT mRNA level in human MCF7 cells at 50 uM after 12 hrs by TLDA; assay type: functional, cell-based; procedure, shortened: as §2
[17] = Cytotoxicity in human multiple myeloma cells assessed as early apoptotic cells at 200 uM after 24 hrs by annexin V/propidium iodide staining based flow cytometry (reference value: 0.1%); assay type: functional, Multiple myeloma cell
[18] = Cytotoxicity in human multiple myeloma cells assessed as late apoptotic/necrotic cells at 50 uM after 24 hrs by annexin V/propidium iodide staining based flow cytometry (reference value: 9.1%); assay type: functional, Multiple myeloma cell
SK-BR-3 [19] = experiment: Cell cycle arrest in human SKBR3 cells by accumulation of cells at G2/M phase at 50 uM after 48 hrs by propidium iodide-staining based flow cytometry (reference value: 16%); assay type: functional
[20] = Cytotoxicity in human B-CLL assessed as late apoptotic/necrotic cells at 100 uM after 24 hrs by annexin V/propidium iodide staining based flow cytometry (reference value: 10 to 14.7%); assay type: functional
Canavalia ensiformis [21] = experiment: Inhibition of alpha-mannosidase from jack bean at 1 mM at pH 5; procedure, shortened: as §1
Aspergillus niger = experiment: Inhibition of beta-xylosidase from Aspergillus niger at pH 5; parameters: concentration or dose not given beside the values; conditions: concentration not given here
SK-BR-3 [22] = experiment: Cell cycle arrest in human SKBR3 cells by accumulation of cells at G2/M phase at 200 uM after 48 hrs by propidium iodide-staining based flow cytometry (reference value: 16%); assay type: functional
[23] = Cytotoxicity in human multiple myeloma cells assessed as late apoptotic/necrotic cells at 200 uM after 24 hrs by annexin V/propidium iodide staining based flow cytometry (reference value: 9.1%); assay type: functional, Multiple myeloma cell
SK-BR-3 [24] = experiment: Cell cycle arrest in human SKBR3 cells by accumulation of cells at S phase at 50 uM after 48 hrs by propidium iodide-staining based flow cytometry (reference value: 30%); assay type: functional
[25] = Cytotoxicity in human B-CLL assessed as pre-necrotic cells at 200 uM after 24 hrs by annexin V/propidium iodide staining based flow cytometry (reference value: 1.3 to 3.7%); assay type: functional

Question: What does the source list for `OC[C@H](NC[C@H]1NC[C@H](O)[C@@H]1O)c1ccc(-c2ccc(C(F)(F)F)cc2)cc1`?
Answer: Activity (SK-BR-3 [1]): 57%; Activity [2]: 10.1%; inhibition (Bos taurus): < 10%; Activity (A549): Active; inhibition (Canavalia ensiformis [3]): < 10%; viability at 200 µM [4]: 1.6%; pIC50 [5]: 5.30; pKi [5]: 5.57; inhibition (Saccharomyces cerevisiae): < 10%; Activity (MCF7 [6]): Active; Activity (SK-BR-3 [7]): Active; viability at 100 µM [8]: 5.1%; Activity (SK-BR-3 [9]): 9%; Activity [10]: 11.3%; inhibition [11]: < 10%; Activity [12]: 52.6%; Activity (MCF7 [13]): Active; Activity (Jurkat): Active; Activity [14]: 2.3%; Activity [15]: 21.3%; Activity (MCF7 [16]): Active; Activity [17]: 0.3%; Activity [18]: 37.9%; Activity (SK-BR-3 [19]): 13%; Activity [20]: 11.1%; inhibition (Canavalia ensiformis [21]): 98%; inhibition (Aspergillus niger): 52%; Activity (SK-BR-3 [22]): 42%; Activity [23]: 75.4%; Activity (SK-BR-3 [24]): 30%; Activity [25]: 0.5%
